Results collected from several papers.
Target: Serine/threonine-protein kinase tousled-like 2 (TLK2, Homo sapiens, UniProt Q86UE8)

N[C@@H]1CCN(c2nccc(-c3cnn4ncccc34)n2)C1  remaining binding (binding; 1 µM): 100%
O=C(Nc1cccnn1)N1CCC(=Cc2cccc(Oc3ccc(C(F)(F)F)cn3)c2)CC1  remaining binding (cell-free assay; competition with immobilised ligand; 1 µM): 100%
COc1cnc(Nc2cccc(S(N)(=O)=O)c2)nc1N1CCN(c2ccccc2)CC1  remaining binding (binding; competition with immobilised ligand; 1 µM): 96%
O=C(NCCCN1CCOCC1)c1ccc(Nc2ncc(Cl)c(-c3ccc(Cl)s3)n2)cc1  remaining binding (binding; competition with immobilised ligand; 1 µM): 77%
COc1ccnn2ncc(-c3ccnc(N(C)C)n3)c12  remaining binding (binding; 1 µM): 100%
O=C(c1ccc(Nc2ncc(Cl)c(-c3cc4ccccc4s3)n2)cc1)N1CCC(N2CCCC2)CC1  remaining binding (binding; competition with immobilised ligand; 1 µM): 26%
CCS(=O)(=O)c1cc2cc(C[C@](O)(CC(C)(C)c3ccc(F)cc3C(N)=O)C(F)(F)F)[nH]c2cn1  remaining binding (cell-free assay; competition with immobilised ligand; 1 µM): 100%
O=C(Nc1c[nH]nc1C(=O)NC1CCNCC1)c1cc(F)cc(F)c1  remaining binding (binding; competition with immobilised ligand; 1 µM): 98%
O=C(NCc1ncc(C(F)(F)F)cc1Cl)c1ccc2c(c1)C1(CCS(=O)(=O)CC1)[C@@H](C1CC1)N2S(=O)(=O)c1ccc(F)cc1  remaining binding (cell-free assay; competition with immobilised ligand; 1 µM): 100%
O=C(c1ccc(Nc2ncc(Cl)c(-c3ccc(Cl)s3)n2)cc1)N1CCC(N2CCCC2)CC1  remaining binding (binding; competition with immobilised ligand; 1 µM): 29%
CCN1CCN(Cc2ccc(C(=O)Nc3ccc(C)c(Oc4ccc5c(c4)CC(=O)N5)c3)cc2C(F)(F)F)CC1  remaining binding (binding; competition with immobilised ligand; 1 µM): 94%
F[C@@H]1CCN(c2nccc(-c3cnn4ncccc34)n2)C1  remaining binding (binding; 1 µM): 100%
CC1=C(C#N)[C@@H](c2ccc3[nH]nc(C)c3c2)C(C#N)=C(c2ccc(Cl)cc2)N1  remaining binding (cell-free assay; competition with immobilised ligand; 1 µM): 100%
C[C@@H]1CCN(c2nccc(-c3cnn4ncccc34)n2)C1  remaining binding (binding; 1 µM): 100%
Cc1nc(Cc2cccc(C(F)(F)F)c2)sc1-c1ccc(C(N)=O)nc1  remaining binding (cell-free assay; competition with immobilised ligand; 1 µM): 82%
C=CC(=O)N1CCC(C(=O)NCC(=O)N2CCN(c3nc(-c4cnc(N)nc4C(F)F)nc(N4CCOCC4)n3)CC2)CC1  remaining binding (binding; competition with immobilised ligand; 1 µM): 100%
CN(CCCC(F)(F)F)c1nccc(-c2cnn3ncccc23)n1  remaining binding (binding; 1 µM): 100%
Nc1ncc2c(n1)-c1c([nH]c3ccc(C#CC4CC4)cc13)CCCC2  remaining binding (binding; competition with immobilised ligand; 1 µM): 100%
c1cncc(-c2cccc(Nc3nccc(NC4CCCCC4)n3)c2)c1  remaining binding (binding; competition with immobilised ligand; 10 µM): 100%
CN(C)c1ncc(F)c(-c2cnn3ncccc23)n1  remaining binding (binding; 1 µM): 100%
O=C(N1CCS(=O)(=O)CC1)N1C[C@H](c2ccc(OC(F)(F)F)cc2)C[C@H](c2nc(C3CC3)no2)C1  remaining binding (cell-free assay; competition with immobilised ligand; 1 µM): 100%
